An excerpt weighted towards active compounds, which were near 11% of everything screened.
G6PDH CS: counter-screen for G6PDH assay hits: L. mesenteroides G6PDH inhibition; 200,000 tested, 0.12% active; Purified L. mesenteroides G6PDH, diaphorase/resazurin coupled fluorescence, 45 min; inhibition, % at 5 µM
Diaph inh CS: diaphorase inhibition or chemical oxidation counter-screen; AID 1217; 190,000 tested, 0.69% active; inhibition, % at 20 µM; diaphorase resazurin-to-resorufin fluorescence, NADH, 16 min; bacterial (C. kluyveri) enzyme, not human;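 active = primary screen inhibition at 20 µM above a set limit, cut at about 50% in these data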
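Test system: bacterial diaphorase enzyme (C. kluyveri); Quantity: 0.14 U/mL diaphorase, enzyme working solution; Times: reaction incubation of 16 min at room temperature; Measured by: fluorescence of resorufin formed from resazurin, Ex 544/Em 590 nm; Benchmarks: positive control minus NADH, DMSO neutral control.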
Lmaj promast: reduces viability of Leishmania major promastigotes | inhibition, % at 10 µM | 200,000 tested, 9% active | AID 1063 | resazurin fluorescence viability;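 note: promastigotes grown with compound for 44 hours at 28 °C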
Diaph act CS: counter-screen for diaphorase-based assays: diaphorase activators and chemical reducers | Diaphorase/resazurin coupled assay, resorufin fluorescence, 16 min; active compounds read high; 1 = vehicle wells, 0 = NADH-free wells | activation factor at 20 µM | 190,000 tested, 0.005% active | AID 1229;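 active = diaphorase activity raised at least twofold by the compound at 20 µM; inactive = activation factor below 2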
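Material: purified diaphorase enzyme from Clostridium kluyveri / Medium: HEPES pH 7.4 buffer with MgCl2 and Tween 20 / Schedule: enzyme reaction of 16 min at room temperature / Measured by: resorufin fluorescence, excitation 544 nm, emission 590 nm / Evaluation: rise in resorufin formation, marking diaphorase activation or chemical reduction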
WT yeast gro inh: growth inhibition of WT yeast, mitochondrial fusion screen; 190,000 tested, 2.1% active; inhibition, % at 10 µM; mitochondrial fusion phenotypic screen, WT strain; in the data active = inhibition above about 58%; tested in S. cerevisiae
Large screens that a line does not name were inactive. Cut-off read from the data, not from the text of the source, unless noted: active = inhibition above about 50%; inactive = the rest.

COc1cc(CNCCCCO)ccc1OCc1ccccc1F	Lmaj promast 83
Clc1cccc(N/N=C/c2ccc(N3CCOCC3)cc2)c1	Lmaj promast 83
O=C(Nc1cccc([N+](=O)[O-])c1)c1cnccn1	Lmaj promast 65
O=S(=O)(N/N=C/c1ccc(F)cc1)c1ccccc1	none
CCN(CC)S(=O)(=O)c1ccc(NC(=S)NC(=O)C(C)C)cc1	Lmaj promast 72
Cc1nc2sc3c(NCc4ccco4)ncnc3c2c2c1COC(C)(C)C2	Diaph inh CS 66
CCCCCCCOC(=O)C[N+](C)(C)CCOC1CC2CCC1(C)C2(C)C (stereo not drawn)	Lmaj promast 100.3, WT yeast gro inh 77.9
C(=N\N1CCOCC1)/c1nc(-c2ccccc2)n2ccccc12	none
CC(=O)c1ccc(NC(=S)NN2C(C)CCCC2C)cc1 (stereo not drawn)	none
COc1ccc(OC)c(NC(=O)N2CCCC(C(=O)c3ccccc3OC)C2)c1 (stereo not drawn)	none
COc1ccccc1-c1c(C)oc2cc(OCC(=O)OCc3ccccc3)ccc2c1=O	Lmaj promast 87.1
COc1ccc(C(=O)OCCCN(C)C)cc1OC	Lmaj promast 58.4
O=C(NCc1ccc(F)cc1)c1ccccc1OCc1ccccc1	Lmaj promast 79
Cc1c(Cc2ccccc2)c(=O)oc2cc(O)cc(O)c12	none
O=C1C2=C(c3ccccc31)[N+](=O)C1CCCCC1N2[O-] (stereo not drawn)	Diaph inh CS 76
CCC(C)C(=O)N1CCc2cc(-c3csc(N)n3)ccc21 (stereo not drawn)	none
COC(=O)c1c(NC(=O)C2(C)Cc3ccccc3C(=O)O2)sc2c1CCCC2 (stereo not drawn)	none
O=C(O)CCC(=O)Nc1ccccc1C(=O)NCc1ccccc1	Lmaj promast 51
CC1C(c2ccccc2)N(C)C(c2ccccc2)C(C)C1(O)C#Cc1ccccc1 (stereo not drawn)	Lmaj promast 68.9, WT yeast gro inh 75.2
Cc1nc2ccccn2c1C(=O)CSc1cccc(Cl)c1	none
c1ccc(Cc2nn3c(-c4ccncc4)nnc3s2)cc1	none
CC(=O)N1CCCc2cc(S(=O)(=O)N(C)Cc3ccccc3)ccc21	Lmaj promast 61.0
O=C(C1=C[C@@H](c2ccc3c(c2)OCO3)C[C@@H](OCCCCO)O1)N1CCN(Cc2ccc3c(c2)OCO3)CC1	none
O=C(c1ccc([N+](=O)[O-])cc1)N1CCSC1c1ccccc1 (stereo not drawn)	none
O=C(OCn1ncc(Cl)c(Cl)c1=O)c1ccc(C(F)(F)F)cc1	none
CCN(CC)C(=O)CN1C(=O)COCC1=O	none
CC1CN(CC(=O)Nc2ccccc2Sc2ccccc2)CC(C)O1 (stereo not drawn)	none
Cc1ccc(NC(=O)C(NS(=O)(=O)c2cccc3nsnc23)C(C)C)nc1 (stereo not drawn)	none
O=S(=O)(c1ccccc1)N1CCN(C2CCCCCCC2)CC1	none
CC1CCCC(C)N1CC(C)(C)NS(=O)(=O)c1ccc(Cl)cc1 (stereo not drawn)	Lmaj promast 88
O=C(O)c1ccc(C=C(c2nc3ccccc3s2)c2nc3ccccc3s2)cc1	WT yeast gro inh 74
O=C(O)CCc1ccc(-c2ccc(Cl)cc2)o1	none
CN(Cc1cccs1)c1nc(-c2cccnc2)nc2ccccc12	WT yeast gro inh 64
COc1cc(/C=C/C(=O)OCC(=O)N2CCC(Cc3ccccc3)CC2)ccc1O	none
CCC(C)c1ccccc1OCCCCN1CCCC1 (stereo not drawn)	Lmaj promast 99
CC(=O)N=c1sc2cc(C)ccc2n1C	none
CC1=CC(C)(C)N(C(=O)C(C)N2C(=O)c3ccccc3C2=O)c2ccc(C)cc21 (stereo not drawn)	none
c1ccc(-c2nnc(N3CCN(c4ccccn4)CC3)c3ccccc23)cc1	none
CCN(CC)S(=O)(=O)c1ccc(C(=O)Nc2nnc(-c3ccco3)o2)cc1	Lmaj promast 92
Cc1ccc(S(=O)(=O)NC(C)(C)CSc2ncccn2)cc1	none
COc1cc(CNc2ccc(N3CCCC3)cc2)ccc1OCc1ccccc1F	none
COc1ccc(/C=C2\SC(=S)N(Cc3cccnc3)C2=O)cc1C	none
O=C(c1ccc(C#Cc2ccccc2)o1)N1CCN(c2ccccn2)CC1	WT yeast gro inh 69
